# Data from PubChem BioAssay AID1517 (The Scripps Research Institute Molecular Screening Center, 2009).
# Some of the results follow. A number with no mark means an inactive call.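 How the source made its calls: active means percent inhibition of p97 ATPase above a set limit, the primary screen's mean plus 3 SD (cut at about 15% in these data); inactive means the rest.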
# Target: Transitional endoplasmic reticulum ATPase (Homo sapiens) (UniProt P55072)
# Assay: blockers of p97 ATP hydrolysis – biochemical, confirmation (AID 1517);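 further: 0% = DMSO wells and 100% = wells lacking p97 protein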
# Conditions: recombinant p97 ATPase, Kinase-Glo ATP luminescence; at 8 µM; active compounds read high
# Summary of the method: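 Test system: recombinant p97 ATPase. Buffer or medium: Tris/MgCl2/EDTA/DTT buffer, pH 8.0. Compound dosing: one dose, 8 µM nominal final. Timing: 30 min pre-incubation, 3 h ATP reaction. Technique: Kinase-Glo luminescence. Measure: % inhibition versus DMSO and no-enzyme controls. Benchmarks: DMSO-only and no-enzyme wells. Replication: each compound tested in triplicate.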
# Chain of Transitional endoplasmic reticulum ATPase (Homo sapiens) (P55072 whole entry, looked up): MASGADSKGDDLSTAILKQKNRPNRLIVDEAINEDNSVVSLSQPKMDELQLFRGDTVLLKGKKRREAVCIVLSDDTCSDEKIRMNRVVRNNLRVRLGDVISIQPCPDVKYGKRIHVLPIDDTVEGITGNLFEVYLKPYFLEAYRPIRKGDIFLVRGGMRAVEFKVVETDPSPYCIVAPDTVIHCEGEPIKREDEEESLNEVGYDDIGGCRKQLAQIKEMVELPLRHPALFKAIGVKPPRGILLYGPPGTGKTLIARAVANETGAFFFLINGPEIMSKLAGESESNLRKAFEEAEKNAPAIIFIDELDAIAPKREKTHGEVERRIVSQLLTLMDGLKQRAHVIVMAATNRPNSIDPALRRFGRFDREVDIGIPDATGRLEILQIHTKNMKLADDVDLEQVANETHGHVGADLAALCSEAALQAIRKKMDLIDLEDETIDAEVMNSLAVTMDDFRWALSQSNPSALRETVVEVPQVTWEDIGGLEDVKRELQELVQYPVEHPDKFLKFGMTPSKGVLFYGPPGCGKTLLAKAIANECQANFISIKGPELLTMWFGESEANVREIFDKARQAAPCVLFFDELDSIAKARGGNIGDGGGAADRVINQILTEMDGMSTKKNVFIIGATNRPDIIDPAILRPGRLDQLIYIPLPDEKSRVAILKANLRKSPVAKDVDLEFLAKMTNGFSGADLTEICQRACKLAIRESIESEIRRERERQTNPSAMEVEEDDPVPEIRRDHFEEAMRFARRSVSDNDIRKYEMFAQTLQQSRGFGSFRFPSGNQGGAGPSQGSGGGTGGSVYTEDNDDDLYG
compound,measurement,value
O=c1[nH]c(CN2CC=C(c3ccccc3)CC2)nc2scc(-c3cccs3)c12,inhibition,10.8%
